ChEMBL document CHEMBL1131244, “New alkenyldiarylmethanes with enhanced potencies as anti-HIV agents which act as non-nucleoside reverse transcriptase inhibitors” (J Med Chem, 1998)

Key:
[1] = system: CCRF-CEM; experiment: The compound is evaluated for the cytotoxic concentration for the mock-infected CEM cells; format: functional; conditions: Homo sapiens
How it was run: (§1)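 XTT cytoprotection assay in CEM-SS cells infected with HIV-1 RF, with uninfected cultures for cytotoxicity, in presence of fetal calf serum. Data as percent of uninfected drug-free control. EC50 is 50% protection from cytopathicity; CC50 is 50% cell death in uninfected cells; TI = CC50/EC50. Triplicates on each of two sister plates, plate EC50s averaged. Confirmed by supernatant RT and p24.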

[2] = system: CEM-SS; experiment: Inhibitory concentration for cytopathicity of HIV-1 RF in CEM-SS cells; NA means there was no observed inhibition of HIV-1 cytopathicity up to the cytotoxic concentration in uninfected cells.; format: functional, cell-based; how it was run: as §1
[3] = target: T1, Human immunodeficiency virus type 1 reverse transcriptase (Human immunodeficiency virus 1, UniProt Q72547); experiment: Inhibitory activity against human immunodeficiency virus (HIV) - 1 reverse transcriptase with rCdG as the template primer
How it was run: (§2)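 Reactions stopped with ice-cold 10% trichloroacetate, filtered through GF/C membrane, washed with ethanol, radiolabel counted by Cerenkov counting. AZTTP and nevirapine as positive controls; IC50 reported.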

[4] = system: CEM-SS; experiment: Inhibitory concentration for cytopathicity of HIV-1 in CEM-SS cells; format: functional, cell-based; conditions: Homo sapiens; how it was run: as §1
[5] = system: CEM-SS; experiment: The compound is evaluated for the therapeutic index, which is the CC50 divided by the EC50.; format: functional; how it was run: as §1
[6] = target: Human immunodeficiency virus type 1 integrase (Human immunodeficiency virus 1, UniProt Q7ZJM1); experiment: The compound is evaluated for the inhibitory against HIV -1 integrase. NI refers to no inhibition.
Sequence of Human immunodeficiency virus type 1 integrase (Q7ZJM1 whole entry): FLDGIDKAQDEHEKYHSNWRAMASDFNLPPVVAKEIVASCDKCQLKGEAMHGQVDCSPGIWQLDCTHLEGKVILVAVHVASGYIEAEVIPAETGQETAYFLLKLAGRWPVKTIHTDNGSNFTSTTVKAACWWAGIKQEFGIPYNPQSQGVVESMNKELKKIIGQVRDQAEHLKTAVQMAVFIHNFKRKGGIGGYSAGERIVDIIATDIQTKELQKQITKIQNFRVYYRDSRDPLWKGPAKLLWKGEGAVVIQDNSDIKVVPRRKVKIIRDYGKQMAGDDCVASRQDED

[7] = target: Human immunodeficiency virus 1 nucleocapsid (Human immunodeficiency virus 1, UniProt Q76059); experiment: Inhibition of HIV-1 Nucleocapsid protein p7 (no inhibition)
Sequence of Human immunodeficiency virus 1 nucleocapsid (Q76059 whole entry): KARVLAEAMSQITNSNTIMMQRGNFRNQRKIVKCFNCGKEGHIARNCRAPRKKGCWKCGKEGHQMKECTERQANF

[8] = target: Human immunodeficiency virus type 1 protease (Human immunodeficiency virus 1, UniProt Q72874); experiment: The compound is evaluated for the inhibitory against HIV -1 protease, a 30% inhibition of HIV-1 protease was observed at a concentration of 100 uM
[9] = target: T1, Human immunodeficiency virus type 1 reverse transcriptase; experiment: The compound is evaluated for the inhibitory against HIV -1 reverse transcriptase with rAdT as the template primer.; how it was run: as §2
[10] = The compound is evaluated for the therapeutic index, which is the CC50 divided by the EC50; format: functional; how it was run: as §1

SMILES | CC50 [1] | EC50 [2] | IC50 [3] | EC50 [4] | TI [5] | IC50 [6] | IC50 [7] | IC50 [8] | IC50 [9] | TI [10]
CC=C(c1cc(Br)c(OC)c(C(=O)OC)c1)c1cc(Br)c(OC)c(C(=O)OC)c1 | 10 µM | Not Active | 26 µM | – | – | – | – | – | – | –
COC(=O)c1cc(C(=CCCN=[N+]=[N-])c2cc(Br)c(OC)c(C(=O)OC)c2)cc(Br)c1OC | > 316 µM | – | 94 µM | 1.1 µM | >278 | – | – | – | – | –
COC(=O)c1cc(C(=CCCN=[N+]=[N-])c2cc(Cl)c(OC)c(C(=O)OC)c2)cc(Cl)c1OC | 41.8 µM | – | 2 µM | 0.27 µM | – | No inhibition | Not Active | > 100 µM | 9.9 µM | 155
COC(=O)c1cc(C(=CCCO)c2cc(Cl)c(OC)c(C(=O)OC)c2)cc(Cl)c1OC | 16.8 µM | – | > 100 µM | 8.6 µM | 2 | – | – | – | – | –
C=C(c1cc(Br)c(OC)c(C(=O)OC)c1)c1cc(Br)c(OC)c(C(=O)OC)c1 | 316 µM | Not Active | > 100 µM | – | – | – | – | – | – | –
COC(=O)c1cc(C(=CC(=O)OC(C)(C)C)c2cc(Cl)c(OC)c(C(=O)OC)c2)cc(Cl)c1OC | > 100 µM | Not Active | > 100 µM | – | – | – | – | – | – | –
